Source: ChEMBL document CHEMBL4354797, “Novel Pyrazolo[4,3- d]pyrimidine as Potent and Orally Active Inducible Nitric Oxide Synthase (iNOS) Dimerization Inhibitor with Efficacy in Rheumatoid Arthritis Mouse Model” (J Med Chem, 2019)
Activity calls are given as the source filed them. The calls are words filed in the database; no cut-off is given here.

test system: RAW264.7; assay: Antiinflammatory activity in mouse RAW264.7 cells assessed as inhibition of LPS-induced NO production at 10 uM preincubated for 1 hr followed by LPS addition and measured after 24 hrs by Griess reagent-based assay relative to control; format: functional
Method in brief: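 RAW 264.7 cells pretreated with compound for 1 h, then LPS 1 µg/mL for 24 h. Single-point inhibition at 10 µM. IC50 by regression of inhibition over several concentrations. At least three independent experiments.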

| SMILES | inhibition at 10 µM | inhibition |
| --- | --- | --- |
| CCCc1nn(C)c2c(N3CCN(CC)CC3)nc(/C=C/c3ccccc3)nc12 | 10.2% |  |
| CCCc1nn(C)c2c(Nc3ccc(C(=O)OC)cc3)nc(/C=C/c3cc(OC)c(OC)c(OC)c3)nc12 | 10.3% |  |
| CCCc1nn(C)c2c(NCCc3ccccc3F)nc(/C=C/c3cc(OC)c(OC)c(OC)c3)nc12 | 85% |  |
| CCCc1nn(C)c2c(NCCc3ccccc3Cl)nc(/C=C/c3cc(OC)c(OC)c(OC)c3)nc12 | 46.9% |  |
| CCCc1nn(C)c2c(NCc3ccc(C(F)(F)F)cc3)nc(/C=C/c3cc(OC)c(OC)c(OC)c3)nc12 | 54.6% |  |
| CCCc1nn(C)c2c(Nc3cccc(C(F)(F)F)c3)nc(/C=C/c3ccco3)nc12 | 8.9% |  |
| CCCc1nn(C)c2c(NCc3ccc(Br)cc3)nc(/C=C/c3ccco3)nc12 | 40.6% |  |
| CCCc1nn(C)c2c(Nc3ccc(Cl)cc3)nc(/C=C/c3cc(OC)c(OC)c(OC)c3)nc12 | 25.3% |  |
| CCCc1nn(C)c2c(Nc3cccc(C)c3)nc(-c3cc(OC)c(OC)c(OC)c3)nc12 |  | inactive |
| CCCc1nn(C)c2c(NCc3ccc(F)cc3)nc(/C=C/c3cc(OC)c(OC)c(OC)c3)nc12 | 69.7% |  |
| CCCc1nn(C)c2c(NCc3ccc(OC)cc3)nc(/C=C/c3cc(OC)c(OC)c(OC)c3)nc12 | 73.1% |  |
| CCCc1nn(C)c2c(N3CCCC3)nc(/C=C/c3ccccc3)nc12 | 6.3% |  |
| CCCc1nn(C)c2c(NCCc3ccccc3F)nc(/C=C/c3ccccc3)nc12 | 43.9% |  |
| CCCc1nn(C)c2c(NCc3ccccc3Cl)nc(/C=C/c3ccco3)nc12 | 54.8% |  |
| CCCc1nn(C)c2c(Nc3ccc(C(=O)NC(C)(C)C)cc3)nc(/C=C/c3cc(OC)c(OC)c(OC)c3)nc12 | 10.6% |  |
| CCCc1nn(C)c2c(Nc3ccccc3)nc(-c3cc(OC)c(OC)c(OC)c3)nc12 | 22.2% |  |
| CCCc1nn(C)c2c(Nc3cccc(C)c3)nc(/C=C/c3cc(OC)c(OC)c(OC)c3)nc12 | 25.8% |  |
| CCCc1nn(C)c2c(Nc3ccc(C(=O)OC)cc3)nc(-c3cc(OC)c(OC)c(OC)c3)nc12 | 17.3% |  |
| CCCc1nn(C)c2c(NCc3ccc(Cl)cc3)nc(/C=C/c3ccccc3)nc12 | 24.2% |  |
| CCCc1nn(C)c2c(NCCc3ccccc3)nc(/C=C/c3cc(OC)c(OC)c(OC)c3)nc12 | 86.1% |  |
| CCCc1nn(C)c2c(N3CCOCC3)nc(-c3cc(OC)c(OC)c(OC)c3)nc12 | 5.2% |  |
| CCCc1nn(C)c2c(Nc3cccc(C)c3)nc(/C=C/c3ccco3)nc12 | 8.9% |  |
| CCCc1nn(C)c2c(NCCc3ccc(OC)cc3)nc(/C=C/c3ccccc3)nc12 | 48% |  |
| CCCc1nn(C)c2c(Nc3cccc(C(F)(F)F)c3)nc(-c3cc(OC)c(OC)c(OC)c3)nc12 |  | inactive |
| CCCc1nn(C)c2c(Nc3ccc(C(=O)O)cc3)nc(/C=C/c3cc(OC)c(OC)c(OC)c3)nc12 | 15.3% |  |
| CCCc1nn(C)c2c(N3CCCCC3)nc(-c3cc(OC)c(OC)c(OC)c3)nc12 | 7.6% |  |
| CCCc1nn(C)c2c(NCCc3ccccc3Cl)nc(/C=C/c3ccco3)nc12 | 70.8% |  |

| SMILES | inhibition at 10 µM | inhibition |
| --- | --- | --- |
| CCCc1nn(C)c2c(NCCc3ccc(Cl)cc3)nc(/C=C/c3ccccc3)nc12 | 10.7% |  |
| CCCc1nn(C)c2c(NCc3ccc(Cl)cc3)nc(/C=C/c3cc(OC)c(OC)c(OC)c3)nc12 | 67.2% |  |
| CCCc1nn(C)c2c(NCc3ccccc3OC)nc(/C=C/c3ccco3)nc12 | 38.4% |  |
| CCCc1nn(C)c2c(Nc3ccc(C(=O)OC)cc3)nc(/C=C/c3ccccc3)nc12 | 42.4% |  |
| CCCc1nn(C)c2c(N(C)C)nc(/C=C/c3ccco3)nc12 | 30.6% |  |
| CCCc1nn(C)c2c(Nc3ccccc3)nc(/C=C/c3cc(OC)c(OC)c(OC)c3)nc12 | 48.1% |  |
| CCCc1nn(C)c2c(NCCc3ccccc3)nc(/C=C/c3ccco3)nc12 | 36.4% |  |
| CCCc1nn(C)c2c(NCc3ccc(F)cc3)nc(/C=C/c3ccco3)nc12 | 50.7% |  |
| CCCc1nn(C)c2c(N3CCCCC3)nc(/C=C/c3ccccc3)nc12 | 7.7% |  |
| CCCc1nn(C)c2c(N3CCN(CC)CC3)nc(/C=C/c3cc(OC)c(OC)c(OC)c3)nc12 | 28.3% |  |
| CCCc1nn(C)c2c(Nc3ccc(OC)cc3)nc(/C=C/c3cc(OC)c(OC)c(OC)c3)nc12 | 63.2% |  |
| CCCc1nn(C)c2c(Nc3cccc(C)c3)nc(/C=C/c3ccccc3)nc12 | 15.3% |  |
| CCCc1nn(C)c2c(NC(C)CC)nc(/C=C/c3cc(OC)c(OC)c(OC)c3)nc12 (centres undefined) | 75% |  |
| CCCc1nn(C)c2c(Nc3ccccc3C)nc(/C=C/c3cc(OC)c(OC)c(OC)c3)nc12 | 54.4% |  |
| CCCc1nn(C)c2c(NCc3ccc(OC)cc3)nc(/C=C/c3ccco3)nc12 | 43.8% |  |
| CCCc1nn(C)c2c(Nc3ccccc3Br)nc(/C=C/c3cc(OC)c(OC)c(OC)c3)nc12 | 38.5% |  |
| CCCc1nn(C)c2c(NCc3ccccc3Cl)nc(/C=C/c3cc(OC)c(OC)c(OC)c3)nc12 | 90% |  |
| CCCc1nn(C)c2c(NCCCN3CCOCC3)nc(/C=C/c3ccccc3)nc12 | 42.4% |  |
| CCCc1nn(C)c2c(NCc3ccc(C(F)(F)F)cc3)nc(/C=C/c3ccco3)nc12 | 50.2% |  |
| CCCc1nn(C)c2c(NCc3cccc(OC)c3)nc(/C=C/c3ccco3)nc12 | 35.6% |  |
| CCCc1nn(C)c2c(NCCc3ccccc3)nc(/C=C/c3ccccc3)nc12 | 48.6% |  |
| CCCc1nn(C)c2c(Nc3ccc(C(=O)N4CCN(CC)CC4)cc3)nc(-c3cc(OC)c(OC)c(OC)c3)nc12 | 27.6% |  |
| CCCc1nn(C)c2c(Nc3ccc(C(F)(F)F)cc3)nc(/C=C/c3cc(OC)c(OC)c(OC)c3)nc12 | 37.8% |  |
| CCCc1nn(C)c2c(Nc3cccc(Br)c3)nc(/C=C/c3cc(OC)c(OC)c(OC)c3)nc12 | 31% |  |
| CCCc1nn(C)c2c(N3CCCC3)nc(/C=C/c3cc(OC)c(OC)c(OC)c3)nc12 | 15.5% |  |
| CCCc1nn(C)c2c(Nc3cccc(C(F)(F)F)c3)nc(/C=C/c3ccccc3)nc12 | 14.6% |  |
| CCCc1nn(C)c2c(NCc3ccc(Br)cc3)nc(/C=C/c3cc(OC)c(OC)c(OC)c3)nc12 | 53.9% |  |

| SMILES | inhibition at 10 µM | inhibition |
| --- | --- | --- |
| CCCc1nn(C)c2c(NCCc3ccccc3F)nc(/C=C/c3ccco3)nc12 | 73% |  |
| CCCCNC(=O)c1ccc(Nc2nc(-c3cc(OC)c(OC)c(OC)c3)nc3c(CCC)nn(C)c23)cc1 |  | inactive |
| CCCc1nn(C)c2c(Nc3ccc(Br)cc3)nc(/C=C/c3cc(OC)c(OC)c(OC)c3)nc12 | 33% |  |
| CCCc1nn(C)c2c(NCCc3ccc(Cl)cc3)nc(-c3cc(OC)c(OC)c(OC)c3)nc12 | 22.2% |  |
| CCCc1nn(C)c2c(NCCc3ccc(O)cc3)nc(/C=C/c3cc(OC)c(OC)c(OC)c3)nc12 | 15% |  |
| CCCc1nn(C)c2c(NCc3ccco3)nc(/C=C/c3ccco3)nc12 | 52.3% |  |
| CCCc1nn(C)c2c(N(C)C)nc(/C=C/c3cc(OC)c(OC)c(OC)c3)nc12 | 82.1% |  |
| CCCc1nn(C)c2c(Nc3ccc(C(=O)N4CCN(CC)CC4)cc3)nc(/C=C/c3cc(OC)c(OC)c(OC)c3)nc12 | 15.4% |  |
| CCCc1nn(C)c2c(Nc3ccc(OC(F)(F)F)cc3)nc(/C=C/c3cc(OC)c(OC)c(OC)c3)nc12 | 16.4% |  |
| CCCc1nn(C)c2c(NCCc3cccc(Cl)c3)nc(/C=C/c3cc(OC)c(OC)c(OC)c3)nc12 | 80% |  |
| CCCc1nn(C)c2c(N3CCOCC3)nc(/C=C/c3ccccc3)nc12 | 10.2% |  |
| CCCc1nn(C)c2c(NCCc3ccccc3Cl)nc(/C=C/c3ccccc3)nc12 | 14.3% |  |
| CCCc1nn(C)c2c(N(C)C)nc(/C=C/c3ccccc3)nc12 | 27.1% |  |
| CCCc1nn(C)c2c(NC(C)C)nc(/C=C/c3ccco3)nc12 | 37.7% |  |
| CCCc1nn(C)c2c(NCCc3ccccc3)nc(-c3cc(OC)c(OC)c(OC)c3)nc12 | 20.2% |  |
| CCCc1nn(C)c2c(Nc3cccc(C(F)(F)F)c3)nc(/C=C/c3cc(OC)c(OC)c(OC)c3)nc12 | 38.2% |  |
| CCCc1nn(C)c2c(NCc3ccco3)nc(/C=C/c3cc(OC)c(OC)c(OC)c3)nc12 | 62.1% |  |
| CCCc1nn(C)c2c(Nc3ccc(F)c(C(F)(F)F)c3)nc(/C=C/c3cc(OC)c(OC)c(OC)c3)nc12 | 82.6% |  |
| CCCCNC(=O)c1ccc(Nc2nc(/C=C/c3cc(OC)c(OC)c(OC)c3)nc3c(CCC)nn(C)c23)cc1 | 35.9% |  |
| CCCc1nn(C)c2c(NC)nc(-c3cc(OC)c(OC)c(OC)c3)nc12 | 21.6% |  |
| CCCc1nn(C)c2c(NCc3cccc(OC)c3)nc(/C=C/c3cc(OC)c(OC)c(OC)c3)nc12 | 70.9% |  |
| CCCc1nn(C)c2c(NCCc3ccc(OC)cc3)nc(-c3cc(OC)c(OC)c(OC)c3)nc12 | 10.2% |  |
| CCCc1nn(C)c2c(N3CCCCC3)nc(/C=C/c3cc(OC)c(OC)c(OC)c3)nc12 | 16.3% |  |
| CCCc1nn(C)c2c(N3CCOCC3)nc(/C=C/c3cc(OC)c(OC)c(OC)c3)nc12 | 81% |  |
| CCCc1nn(C)c2c(N(C)C)nc(-c3cc(OC)c(OC)c(OC)c3)nc12 | 21.2% |  |
